DNA FID counter-1: fluorescent intercalator displacement, NS3 helicase counter-screen. DNA fluorescent intercalator displacement, fluorescence. inhibition, % at 7.9 µM. actives 0.17% (n = 290,000);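 note: 0% = vehicle and 100% = reference compound; higher means more ethidium bromide displaced from hairpin DNA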
UBC9 SUMO inh: inhibitors of human SUMOylation (UBC9); P63279; HTRF SUMOylation assay, SAE1/SAE2 + UBC9, in vitro; inhibition, % at 35 µM; actives 0.36% (n = 290,000); AID 2006; in the data active = inhibition above about 50%, passing the limit was not always enough
Target sequence (P63279 whole entry, looked up): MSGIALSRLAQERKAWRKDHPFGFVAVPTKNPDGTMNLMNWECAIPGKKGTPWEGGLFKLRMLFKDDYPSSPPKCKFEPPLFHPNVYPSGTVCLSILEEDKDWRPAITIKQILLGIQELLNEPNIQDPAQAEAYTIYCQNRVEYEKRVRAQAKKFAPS
IMP-1 inh: inhibitors of Pseudomonas aeruginosa IMP-1 metallo-beta-lactamase; AID 1556; inhibition, % at 5.6 µM; purified IMP-1, nitrocefin hydrolysis, epi-absorbance fluorescence; actives 0.45% (n = 290,000);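 active = inhibition above the mean plus 3 SD of all compounds in the same screening run, cut at about 4.5% in these data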;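 note: 0% = IMP-1 with DMSO and 100% = DMSO wells lacking enzyme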
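Material – recombinant IMP-1 enzyme, purified · Amount – IMP-1 0.2 nM before substrate addition · Medium – HEPES buffer pH 7.1 with ZnSO4 and Brij 35 · Timing – 25 °C, 15 min preincubation, 25 min reaction · Measured by – plate fluorescence quenching by hydrolysis product, ex 480/em 530 nm · Read-out – percent enzyme inhibition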
VIM-2 inh: inhibitors of Pseudomonas aeruginosa VIM-2 metallo-beta-lactamase; purified VIM-2, nitrocefin hydrolysis, epi-absorbance fluorescence; inhibition, % at 5.6 µM; actives 0.89% (n = 290,000);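 active = inhibition above the mean of all tested compounds plus 3 SD, cutoff set per screening run, cut at about 7.5% in these data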;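 note: red hydrolysis product quenches plate fluorescence so inhibitors raise well fluorescence; 0% = enzyme with DMSO and 100% = DMSO without enzyme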
HCV NS3 hel inh: blocks Hepatitis C virus NS3 helicase unwinding; NS3 helicase DNA unwinding, Cy5 molecular beacon fluorescence; inhibition, % at 10.9 µM; actives 0.56% (n = 290,000);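 active = inhibition above the mean of all tested compounds plus 3 SD, set per campaign, cut at about 35% in these data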;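 note: 0% = DMSO wells and 100% = thioflavine S control wells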
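System: HCV NS3 helicase fragment; control set: DMSO and thioflavine S; technique: Cy5 fluorescence at 0 and 60 min, beacon hairpin quenching; reagent: beacon DNA duplex substrate plus ATP; replicates: singlicate; schedule: 1 h reaction at 25 °C, ATP-initiated; medium: MOPS buffer pH 6.5 with MgCl2, DTT, Tween20, BSA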
NS3 helicase cf: HCV NS3 helicase inhibition, confirmation assay; shares compounds with HCV NS3 hel inh; NS3 helicase DNA unwinding, Cy5 molecular beacon fluorescence; inhibition, % at 10.9 µM; actives 31% (n = 1,600);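 active = inhibition above the mean of all tested compounds plus 3 SD, cutoff set per campaign, cut at about 36% in these data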
DNA FID counter-2: displaces DNA intercalator in HCV helicase counter-screen; DNA fluorescent intercalator displacement, fluorescence; actives 4% (n = 1,600); inhibition, % at 7.9 µM; shares compounds with HCV NS3 hel inh;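 note: 0% = vehicle and 100% = reference compound; higher means more displacement of ethidium bromide from the DNA hairpin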
DNA FID DR: counter-screen for HCV NS3 helicase inhibitors: DNA intercalator displacement dose response; shares compounds with HCV NS3 hel inh; fluorescent intercalator displacement from DNA, fluorescence; IC50, µM; 120 tested, under 10 active; call rule not given here
An asterisk follows results filed as active; . = no result given. Sampled rows, rich in hits. Any-hit rate of the full collection: about 2.1%. Cut-off read from the data, not from the text of the source, unless noted: active = inhibition above about 37%; inactive = the rest.

SMILES | DNA FID counter-1 | UBC9 SUMO inh | IMP-1 inh | VIM-2 inh | HCV NS3 hel inh | NS3 helicase cf | DNA FID counter-2 | others
O=C(NC(Cc1ccccc1)C(=O)N1CCN(c2ccccn2)CC1)c1ccco1 (stereo not given) | -27 | 9 | -6 | 0 | 49* | -11 | -17
O=C(O)CC(C(=O)O)N1C(=O)/C(=C/C=C/c2ccco2)SC1=S (stereo not given) | 0 | . | -4 | 4 | 74* | 87* | -3
Cc1ccc(CNC(=O)C2CCN(S(=O)(=O)c3c(C)noc3/C=C/c3ccco3)CC2)cc1 | -25 | 17 | 0 | 4 | 63* | -13 | -3
C=CCn1c(N)c(C(=O)OC(C)CC)c2nc3ccccc3nc21 (stereo not given) | -21 | 39 | -2 | -2 | -3 | . | .
O=C(O)CSc1cc(NS(=O)(=O)c2ccc(Br)cc2)c2ccccc2c1O | -9 | 76* | 2 | 2 | 55* | 70* | 26
CCOc1ccccc1NC(=O)CSc1nnc(CNC(=O)c2cc(OC)c(OC)c(OC)c2)o1 | -28 | -6 | 0 | 1 | -5 | . | .
COc1cc(/C=C(\C#N)C(=O)Nc2ccc(C(=O)O)cc2)ccc1OC(=O)c1cccc(F)c1 | -15 | 1 | 0 | 2 | 47* | 63* | -24
CCCOc1ccc2ccccc2c1/C=C1\SC(=O)NC1=O | -27 | 16 | 0 | 0 | 36* | 30 | -21
O=C(O)CCS(=O)(=O)c1cccc2cccnc12 | 4 | 10 | -7 | 0 | -1 | . | .
CCOC(=O)c1sc(N2C(=O)C(O)=C(C(=O)c3ccco3)C2c2ccc(C)o2)nc1C (stereo not given) | -15 | 8 | -4 | -4 | 26 | . | .
O=Cc1cn(CCOc2ccccc2F)c2ccccc12 | -10 | 10 | -2 | 1 | -3 | . | .
O=C1CCCN1CCCNc1ncnc2c1[nH]c1ccc(Cl)cc12 | 1 | 4 | 4 | 3 | -17 | . | .
C#CCOc1c(/C=C\c2nc(O)c([N+](=O)[O-])c(=O)[nH]2)cc(Br)cc1OC | -17 | 8 | -2 | -1 | 45* | 26 | 4
Cc1ccc(NC(=O)CN(C)S(=O)(=O)c2cccs2)c(Br)c1 | -18 | 4 | -3 | -1 | 0 | . | .
C[C@@H](CN=[N+]=[N-])CN1CC[C@H](O)CCC1=O | -5 | -3 | 2 | 3 | 37* | -8 | 15
CCOC(=O)CC(=O)CSc1ccc2nnc(-c3ccc(F)cc3)n2n1 | -16 | 19 | 0 | 3 | 38* | -8 | -2
COc1ccc(N2CC(NC(=O)NCC(C)C)CC2=O)cc1 (stereo not given) | -4 | 0 | -2 | -4 | 53* | -8 | -1
N#Cc1c(N2CCCCC2)nc(N)c2c(N)nc3c(c12)CC(CCl)O3 (stereo not given) | 8 | 18 | -3 | -2 | 58* | -7 | 7
CCn1cc(S(=O)(=O)Nc2cc(F)ccc2C)cn1 | -2 | 3 | -5 | -5 | 59* | -2 | -1
COc1cc(/C=N/NC(=O)[C@H](Cc2c[nH]c3ccccc23)NC(=O)OCC(C)C)cc([N+](=O)[O-])c1O | -24 | 14 | -2 | -4 | 50* | 59* | -14
Cc1cccc(N=C2NC(=O)/C(=C/C=C/c3ccco3)S2)c1C | -17 | 58* | 4.8* | -2 | 45* | 88* | 34 | DNA FID DR=>79
Cc1cc2c([nH]c3ccccc32)c2c1OC(C)(C)C=C2 | . | -17 | . | . | . | . | .
O=C(CSc1nnc(-c2ccco2)c(-c2ccco2)n1)c1ccccc1 | -21 | 87 | 3 | 1 | 41* | 91* | 45*
CCC(=Nc1ccc(N)cc1)C1=C(O)C(C(=O)OC)C(C)(C)CC1=O (stereo not given) | -23 | 36 | 0 | -3 | 47* | -16 | -12
CCCCN(CCO)c1ncnc2sc(-c3ccccc3)cc12 | -31 | 3 | -3 | 1 | 2 | . | .
SMILES | DNA FID counter-1 | UBC9 SUMO inh | IMP-1 inh | VIM-2 inh | HCV NS3 hel inh | NS3 helicase cf | DNA FID counter-2 | others
COCCn1c(=N)c(C(=O)NCCc2ccccc2)cc2c(=O)n3cccc(C)c3nc21 | 3 | . | -2 | -3 | 8 | . | .
COc1cc(/C=C2/C(=O)NN(c3cccc(Cl)c3)C2=O)cc(OC)c1O | -14 | -12 | -7 | -7 | 46* | 51* | 14
Nc1cc(=O)[nH]c(SCC(=O)N2N=C(c3ccc(Cl)cc3)CC2c2ccco2)n1 (stereo not given) | -38 | 21 | 0 | 3 | 24 | . | .
CCOc1cc(/C=C2/C(=O)NN(c3cccc(Cl)c3)C2=O)ccc1O | -4 | 9 | -9 | -4 | 37* | 64* | -4
CC(=O)OCCn1c(C)[n+](CCOC(C)=O)c2cc(Cl)c(Cl)cc21 | 2 | 4 | -1 | 1 | 12 | . | .
O=C(N/N=C\C=C\c1ccc([N+](=O)[O-])o1)c1cccs1 | -20 | 51* | -6 | -3 | 54* | 2 | 12
O=S1(=O)[C@H]2C[C@@H]3CC[C@]2(CN1Cc1cccc(F)c1)O3 | . | 6 | . | . | . | . | .
C=CCNC(=O)c1c(N)n(-c2cccc(S(N)(=O)=O)c2)c2nc3ccccc3nc12 | -7 | 83 | -3 | 5 | -5 | . | .
COc1cccc2c1NC(C(=O)O)C1CC=CC21 (stereo not given) | -19 | 95* | 2 | 9.5* | 58* | 93* | -2
Cc1ccccc1/C=N/Nc1nc2ccccc2c(=O)n1O | -5 | 5 | -5 | -4 | 1 | . | .
CSc1nnc(-c2ccccc2)o1 | 0 | 18 | -2 | -1 | 4 | . | .
O=c1[nH]c(/C=C\c2cccc(F)c2)nc(O)c1[N+](=O)[O-] | 0 | 6 | -4 | 0 | 32 | . | .
Nc1ccccc1Sc1c[nH]c2ccccc12 | 1 | -12 | -3 | -4 | -1 | . | .
O=C(OCC(=O)N1CCN(C(=O)c2ccco2)CC1)c1cc(-c2ccc(Cl)c(Cl)c2Cl)nc2ccccc12 | -3 | -36 | -4 | -4 | -7 | . | .
O=C1NC(=Nc2ccccc2)S/C1=C\c1ccccc1 | -12 | 18 | -3 | -2 | 40* | 5 | 14
Cn1c(=O)c2ccccc2n(CC(=O)N2CCCc3ccccc32)c1=O | -25 | -11 | -2 | 1 | 37* | -6 | -14
CC(C)OC(=O)c1cc2c(ccn2C)n1CC(=O)N(Cc1ccccc1)c1ccc(F)cc1 | -42 | 3 | -3 | -3 | 38* | -12 | -38
O=C1S/C(=C\C=C\c2ccco2)C(=O)N1c1ccc(O)cc1 | 24 | 81 | 7.2* | 5 | 129* | -2 | 11
C[C@@H](CSc1ccccc1)CN1CC[C@H](O)CCC1=O | -21 | 6 | -1 | -3 | 44* | -4 | 12

Screens from PubChem BioAssay.
